Source: PubChem BioAssay
Many of the other results were omitted from the sample, so hits are more common in it than they were.
PGC1a Ac signal: raises PGC1a acetylation signal in U2OS cells. 350,000 compounds, 0.21% hits. U2OS PGC1a acetylation AlphaScreen, overnight. AID 651723. activation, % at 15.6 µM;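 active means every replicate reaching activation of at least 50%, whatever the mean replicate activation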;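 further: hits raise the AlphaScreen acetylation signal above neutral controls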
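System: Flag-PGC1a/GCN5 U2OS cells | Quantity: 7000 cells/well | Times: Overnight compound treatment, 37 °C | Measured by: AlphaScreen proximity luminescence, anti-acetyl-lysine antibody | Dosing: One concentration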
Active calls of the source: *.

How did CC(C)NC(=O)c1c(O)c2ccccc2[nH]c1=O do in these assays?
PGC1a Ac signal: 97*

What do the screens show for `COc1ccc(C(=O)NCCCSC)cc1OC1CCN(C(C)C)CC1`?
PGC1a Ac signal: -44

Results for COc1ccc(S(=O)(=O)N2c3ccc(F)cc3CCC2C)cc1 (stereo not given) ?
PGC1a Ac signal: 120*

What do the screens show for `COC(=O)Nc1ccc(Oc2ccccc2)cc1`?
PGC1a Ac signal: -46

How did Cc1ccc(C2CC2c2n[nH]c(=S)n2-c2ccc(Cl)cc2)cc1 (stereo not given) do in these assays?
PGC1a Ac signal: -45

Results for C[C@@H]1CCCCO[C@H](CN(C)Cc2ccc(C(F)(F)F)cc2)[C@H](C)CN([C@H](C)CO)C(=O)c2cc(NC(=O)Cc3ccccc3)ccc2O1 ?
PGC1a Ac signal: -42

What do the screens show for `O=C(CNC(=O)C1CCCCC1)OCC(=O)c1ccc(Cl)s1`?
PGC1a Ac signal: -45

How did CC(=O)Nc1sc2c(c1-c1nc3ccccc3s1)CN(C(C)C)CC2 do in these assays?
PGC1a Ac signal: -52

What do the screens show for `CCOC(=O)c1ccc(NC(=O)CCS(=O)(=O)c2ccc(Br)s2)cc1`?
PGC1a Ac signal: 50*

What do the screens show for `O=C(N/N=C/C(Br)=C\c1ccccc1)c1n[nH]c2c1CCC2`?
PGC1a Ac signal: 91*

How did O=C(Cn1ncc(Cl)c(Cl)c1=O)N1CCN(S(=O)(=O)c2ccc3ccccc3c2)CC1 do in these assays?
PGC1a Ac signal: -77

How did COc1ccccc1OCCn1cc(/C=N/NC(=O)c2ccncc2)c2ccccc21 do in these assays?
PGC1a Ac signal: -50

How did CC(C)c1nc2sc3c(NCc4ccco4)ncnc3c2c2c1COC(C)(C)C2 do in these assays?
PGC1a Ac signal: -59

Results for COc1cc(CN2[C@@H]3CNC[C@H]2C3c2ccc(-c3ccccc3)cc2)cc(OC)c1 (stereo not given in full) ?
PGC1a Ac signal: 52*

What do the screens show for `Cc1ccc(OCC(=O)N/N=C/c2ccc([N+](=O)[O-])o2)cc1`?
PGC1a Ac signal: 84*

Results for COC(=O)c1cc(Cl)c(NS(=O)(=O)c2ccccc2)cc1OC ?
PGC1a Ac signal: -48

What do the screens show for `Clc1ccc(Oc2cccc(/C=N/n3cnnc3)c2)cc1`?
PGC1a Ac signal: -83

What do the screens show for `CN(C)Cc1csc(NC(=O)Nc2ccccc2-c2ccccc2)n1`?
PGC1a Ac signal: 52*

Results for COc1ccc(NC(=O)C2(C)Cc3c(-c4cccc(NC(C)=O)c4)ccnc3O2)cn1 (stereo not given) ?
PGC1a Ac signal: 58*

How did O=C(Cc1cccs1)N/N=C/C(Br)=C/c1ccccc1 do in these assays?
PGC1a Ac signal: 81*

Results for CCOC(=O)c1[nH]c(C)c(C(=O)Nc2cc(Cl)ccc2C)c1C ?
PGC1a Ac signal: 78*

What do the screens show for `O=S(=O)(c1ccc(-c2ccccc2)cc1)N1C[C@@H]2N[C@H](C1)[C@@H]2c1ccc(-c2cccnc2)cc1`?
PGC1a Ac signal: -55

What do the screens show for `Cc1ccc(-c2cc(C(=O)N3CCOCC3)c3ccccc3n2)o1`?
PGC1a Ac signal: -45

Results for COc1ccccc1/C=C(/C(=O)OCC(=O)NCc1ccccc1)c1ccccc1 ?
PGC1a Ac signal: -92

What do the screens show for `Cc1c(Cl)cccc1NS(=O)(=O)c1ccc2c(c1)C1C=CCC1C(c1ccc(C(=O)O)cc1)N2` (stereo not given)?
PGC1a Ac signal: -107

What do the screens show for `COc1ccc(C(=O)Nc2cccc(S(C)(=O)=O)c2)cc1OC`?
PGC1a Ac signal: -41

Results for O=C(Cn1ncc(Cl)c(Cl)c1=O)c1ccc(Cl)cc1 ?
PGC1a Ac signal: -85

Results for O=C(C[C@@H]1C[C@@H]2c3cc(NC(=O)C4CCC4)ccc3O[C@@H]2[C@@H](CO)O1)NCc1ccc(-c2ccccc2)cc1 ?
PGC1a Ac signal: -80

Results for CCOc1ccc2nnc(-c3ccc(Br)cc3)n2n1 ?
PGC1a Ac signal: 52*

Results for CCNC(=S)NNC(=O)c1csc2ccccc12 ?
PGC1a Ac signal: -59

How did Cc1cc(C)c(S(=O)(=O)Nc2ccccc2-c2ccccc2)c(C)c1 do in these assays?
PGC1a Ac signal: 79*

How did O=C(Nc1ccc(Nc2ccncc2)cc1)c1ccc([N+](=O)[O-])cc1 do in these assays?
PGC1a Ac signal: 70*

How did Nc1cc2nsnc2cc1Br do in these assays?
PGC1a Ac signal: -60

What do the screens show for `COc1ccccc1N=C1NC(=O)/C(=C/c2ccc(N(C)C)cc2)S1`?
PGC1a Ac signal: 55*

Results for COc1ccc(S(=O)(=O)N(C)C[C@H]2Oc3cc(C4=CCCC4)ccc3S(=O)(=O)N([C@H](C)CO)C[C@@H]2C)cc1 ?
PGC1a Ac signal: -51

What do the screens show for `CC(=O)Nc1cccc(OCC(=O)Nc2ccccc2)c1`?
PGC1a Ac signal: 51*

What do the screens show for `COc1ccc2nc3cc(Cl)ccc3c(Nc3cc(CN4CCCC4)c(O)c(CN4CCCC4)c3)c2n1`?
PGC1a Ac signal: -72

What do the screens show for `Cc1cc(C)nc(N2CCC(C(=O)NCc3ccco3)CC2)n1`?
PGC1a Ac signal: -95

What do the screens show for `O=C(/C=C/c1cccs1)c1ccc(NC(=O)c2cccc(Br)c2)cc1`?
PGC1a Ac signal: -48

How did C=C1C(=O)[C@]23C[C@H]1CCC2[C@@]1(C)C(C[C@@H]3O)[C@](C)(C(=O)OC)CC[C@@H]1OC(C)=O (stereo not given in full) do in these assays?
PGC1a Ac signal: -103

What do the screens show for `O=C(O)CCCC(=O)Nc1ccc(Br)cc1C(=O)O`?
PGC1a Ac signal: 50*

What do the screens show for `Cn1ncc2c(O/N=C(\N)c3ccc(C(F)(F)F)cc3)ncnc21`?
PGC1a Ac signal: -44

Results for CC1CC(=O)c2c(cc3c(-c4c(O)cc(O)c5c(O)c6c(cc45)OC(C)CC6=O)c(O)cc(O)c3c2O)O1 (stereo not given) ?
PGC1a Ac signal: -63

Results for COc1ccc(C[C@@H]2OC3(C=CC(=O)C=C3)O[C@H]2Cc2ccc(OC)cc2)cc1 ?
PGC1a Ac signal: -90

What do the screens show for `CC(C)c1nnc(NC(=O)CCS(=O)(=O)c2nc(-c3cccs3)cc(C(F)(F)F)n2)s1`?
PGC1a Ac signal: 103*

What do the screens show for `Cc1ccc2[nH]c3ccccc3c(=O)c2c1`?
PGC1a Ac signal: 68*

Results for CN1CCN2c3ncccc3Cc3ccccc3[C@@H]2C1 ?
PGC1a Ac signal: -46

How did O=C(Nc1ccccc1)c1nnsc1S(=O)c1ccc(Cl)cc1 (stereo not given) do in these assays?
PGC1a Ac signal: 125*

How did CC1=C/C(=N\OS(=O)(=O)c2ccccc2)C(C)=CC1=O do in these assays?
PGC1a Ac signal: -60

Results for CN(Cc1ccccc1)S(=O)(=O)c1ccc(S(=O)(=O)N(Cc2ccc(F)cc2)C2CCCC2)cc1 ?
PGC1a Ac signal: -44

What do the screens show for `O=C(O)c1cc(-c2ccc3c(c2)OCO3)nc2ccccc12`?
PGC1a Ac signal: 93*

How did Cc1coc2cc3oc(=O)c(CCC(=O)NC4CC4)c(C)c3cc12 do in these assays?
PGC1a Ac signal: 57*
